Most compounds without a hit are left out; they make up all but 1.6% or so of the library.
SKN-1 inh = blocks SKN-1 activity in C. elegans; C. elegans VP596 Pgst-4::GFP/RFP ratio, acrylamide-induced, 24 h; inhibition, % at 21.8 µM; 360,000 tested, 0.49% active;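 active = interference check ratio from 0.5 to 1.5 plus GFP to RFP signal ratio inhibition reaching or exceeding a fixed threshold, cut at about 30% in these data, passing the limit was not always enough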
MsrA act = activates bovine MsrA enzyme; 360,000 tested, 0.3% active; AID 602163; purified bovine MsrA, absorbance read-out; activation, % at 10.6 µM; in the data active = activation above about 7.5%
MsrA inhibitor = inhibits bovine methionine sulfoxide reductase A; inhibition, % at 15.5 µM; purified bovine MsrA, absorbance read-out; 360,000 tested, 0.75% active
MT1-MMP act inh = inhibitors of human MT1-MMP activation. P50281. HT1080 RFP-PRO-GFP cells, GFP/RFP ratio fluorescence, overnight; percent of plate control window, DMSO zero. GFP/RFP ratio change, % at 20 µM. 360,000 tested, 0.061% active;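 active = GFP/RFP ratio change of at least 30% with cell ATP level not reduced by more than half and red fluorescence within 50% of control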
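Compound: 20 µM single dose, 1% DMSO / System: HT1080 RFP-PRO-GFP cells / Controls: DMSO and RFP-L50D-GFP cell wells / Read-out basis: GFP/RFP fluorescence ratio / Schedule: overnight compound exposure at 37 °C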
pCIP destab = p/CIP protein destabilization | Q05BA5 | 290,000 tested, 0.01% active | F442A p/CIP-EGFP cells, EGFP fluorescence, 16 h | decrease of EGFP signal, % at 10 µM;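 active = EGFP signal decrease of at least 30% at 10 µM or well 3 SD below plate mean, unless failing retest; inactive = the rest, including hits failing retest or dose response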
MsrA conf = confirmation of bovine MsrA inhibitors; 2,300 tested, 41% active; AID 651822; shares compounds with MsrA inhibitor; inhibition, % at 15.5 µM; purified bovine MsrA, absorbance read-out;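 note: coupled to thioredoxin reductase with NADPH and selenocystamine and DMSO as substrate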
Of the large screens only hits and unclear results are named; the others gave an inactive call (follow-up assays come after a bar, where shown). Cut-off read from the data, not from the text of the source, unless noted: active = inhibition above about 4.5%; inactive = the rest.

COc1ccccc1-n1c(C)cc(/C=C2\C(=N)N3N=C(CC(=O)N4CCOCC4)SC3=NC2=O)c1C	MsrA inhibitor 5.3 | MsrA conf inactive
CC1=N/C(=C\c2ccc3c(c2)OCO3)C(=O)N1c1ccc(C(=O)O)cc1	MsrA inhibitor 5.6 | MsrA conf inactive
CCCCc1nnc(NC(=O)Cc2ccc(OC)c(S(=O)(=O)N3CCOCC3)c2)s1	none (no result: pCIP destab)
CCc1cc2c(nc1CC)CCCN2Cc1ccccc1C(F)(F)F	none (no result: SKN-1 inh, MsrA act, MT1-MMP act inh, pCIP destab)
COc1ccc(C)cc1S(=O)(=O)Nc1cccc(C)c1	none
Brc1ccc(-c2nc(-c3ccncc3)no2)cc1	none
CC(=O)Nc1cc(OC(C)=O)c2nonc2c1OC(C)=O	MsrA inhibitor 28.5 | MsrA conf inactive
COc1cc(/C=N/NC(=O)c2ccc(NS(=O)(=O)c3cccs3)cc2)cc(OC)c1O	MsrA inhibitor 6.5 (no result: pCIP destab) | MsrA conf 6.4
CCN(CC)S(=O)(=O)c1cccc(-c2n[nH]c(=S)n2/N=C/c2ccc(OC)cc2)c1	MsrA inhibitor 7.7 | MsrA conf inactive
COc1ccc(C(=O)N/C(=C\c2cn(C)c3ccccc23)C(=O)N2CCOCC2)cc1OC	MsrA inhibitor 4.8 | MsrA conf inactive
COc1ccccc1S(=O)(=O)N(C)C[C@H]1Oc2cc(Br)ccc2S(=O)(=O)N([C@H](C)CO)C[C@H]1C	MsrA inhibitor 5.6 (no result: SKN-1 inh, MsrA act, MT1-MMP act inh, pCIP destab) | MsrA conf inactive
C[C@@H]1OC(C2CCCCC2)N(C)[C@H]2C[C@H]3c4[nH]c5c(-c6ccccc6)cccc5c4CCN3C(=O)[C@@H]12 (stereo partly drawn)	none (no result: SKN-1 inh, MsrA act, MT1-MMP act inh, pCIP destab)
Cc1nc2c3cc(F)ccc3n(Cc3ccc(F)cc3)c2s1	none
COC(=O)[C@]12C[C@H](CC(=O)NCc3ccc(C)o3)C(=O)N(Cc3ccccc3)C1=C[C@H](C(C)C)O[C@@H]2C1CC1	none (no result: SKN-1 inh, MsrA act, MT1-MMP act inh, pCIP destab)
O=C(N/N=C/c1ccc([N+](=O)[O-])cc1)c1ccc(NS(=O)(=O)c2cccs2)cc1	MsrA inhibitor 5.4 (no result: pCIP destab) | MsrA conf 6.3
O=[N+]([O-])c1ccc(COc2ccccc2CO)cc1	none (no result: SKN-1 inh, MsrA act, MT1-MMP act inh, pCIP destab)
Cc1[nH]c2ccccc2c1-c1csc(N)n1	none
OCc1ccccc1OCc1ccccc1	none (no result: SKN-1 inh, MsrA act, MT1-MMP act inh, pCIP destab)
COc1cc(C(=O)N/C(=C\c2cn(C)c3ccccc23)C(=O)N2CCN(C)CC2)cc(OC)c1OC	none
C[C@@H]1CCCCO[C@@H](CN(C)C(=O)Nc2ccc(C(F)(F)F)cc2)[C@@H](C)CN([C@H](C)CO)C(=O)c2cc(NS(=O)(=O)c3ccc(Cl)cc3)ccc2O1	none (no result: SKN-1 inh, MsrA act, MT1-MMP act inh, pCIP destab)
COc1ccc2cc(C(=O)NCc3ccccc3)c(=O)oc2c1	none
CNC(=O)c1cc2ccc(OC)cc2oc1=O	MsrA inhibitor 5.2 | MsrA conf 5.7
C[C@H](CO)N1C[C@H](C)[C@@H](CN(C)S(=O)(=O)c2ccc(F)cc2)Oc2cc(Br)ccc2S1(=O)=O	none (no result: SKN-1 inh, MsrA act, MT1-MMP act inh, pCIP destab)
Cn1c(NC(=O)/C=C/c2ccccc2)cc(=O)n(C)c1=O	none
COc1cccc(/C=N/NC(=O)c2cc3c(OC)cccc3[nH]2)c1OC	MsrA inhibitor 5.3 | MsrA conf inactive
O=C(c1ccc2c(c1)OCO2)N1CCN(c2ccc(Cl)cc2)CC1	none
CC(=O)OC(=C(OC(C)=O)c1ccccc1)c1ccccc1	MsrA inhibitor 5.8 (no result: pCIP destab) | MsrA conf 6.0
COC(=O)C(C(C)=O)C1=C/C(=N\S(=O)(=O)c2ccc(C)cc2)c2ccccc2C1=O (stereo not drawn)	none (no result: MsrA inhibitor)
COc1ccc(N2C(=O)/C(=C/N(C)C)NC2=S)cc1	MsrA inhibitor 7.3 | MsrA conf 5.8
COC(=O)c1cc2c(c3c4cc(OC)ccc4n(S(=O)(=O)c4ccc(OC)cc4)c13)C(=O)N(Cc1ccco1)C2	none (no result: SKN-1 inh, MsrA act, MT1-MMP act inh, pCIP destab)
Cc1ccc(OCC(=O)N/N=C/C=C/c2ccco2)cc1	MsrA inhibitor 4.7 | MsrA conf inactive
COc1ccc(N2CCN(C(=O)CN(c3ccccc3)S(=O)(=O)c3ccc(OC)cc3)CC2)cc1	none
O=C(N/N=C/c1cccs1)c1ccc(NC(=O)c2ccccc2Cl)cc1	MsrA inhibitor 4.8 | MsrA conf inactive
COc1ccccc1/C=C/C=N\N1CCN(Cc2ccccc2Cl)CC1	none
O=C(N/N=C/c1ccc(O)c(O)c1)N/N=C/c1ccc(O)c(O)c1	MsrA inhibitor 5.7 | MsrA conf inactive
COc1ccc(N2C(=O)/C(=C/c3cccnc3)NC2=S)cc1	none
Cc1cc2nc(-c3ccc(SCc4ccc(C(=O)O)cc4)nc3)[nH]c2cc1C	MsrA inhibitor 5.5 | MsrA conf inactive
COC(=O)c1ccc(/C=N/NC(=S)NC(C)C)cc1	none
CC(C)(C)OC(=O)N1CCC2CCN(CCc3ccccc3)CC21 (stereo not drawn)	none (no result: SKN-1 inh, MsrA act, MT1-MMP act inh, pCIP destab)
C[C@H]1CN([C@@H](C)CO)C(=O)CCCn2cc(nn2)CO[C@@H]1CN(C)S(=O)(=O)c1cn(C)cn1	none (no result: SKN-1 inh, MsrA act, MT1-MMP act inh, pCIP destab)
Cc1cc(N2CCN(CC(C)(C)O)C[C@H]2C)ccc1N1CCN(CC(C)(C)O)[C@H](C)C1	none (no result: SKN-1 inh, MsrA act, MT1-MMP act inh, pCIP destab)
CCn1cc(C(=O)NCc2ccc3c(c2)OCO3)c(=O)c2ccc(C)nc21	none (no result: SKN-1 inh, MsrA act, MsrA inhibitor, MT1-MMP act inh)
N#C/C(=C(/O)c1ccc2c(c1)OCO2)c1nc2cc(C(F)(F)F)ccc2s1	none
COc1ccc(C(=O)N2CCC[C@@H]2C(=O)N2CCC[C@@H]2C(=O)NCc2ccccc2)cc1F	none (no result: SKN-1 inh, MsrA act, MT1-MMP act inh, pCIP destab)
CCOC(=O)c1sc(N)c(C(=O)OCC)c1C	none
O=c1[nH]c(-c2ccccc2)cn1C1CCN(Cc2ccc(-c3nc4ccc(Br)cc4nc3-c3ccccc3)cc2)CC1	none (no result: SKN-1 inh, MsrA act, MT1-MMP act inh, pCIP destab)
CC(=O)Nc1ccc(S(=O)(=O)NCC2CCN(C(=O)C(=O)c3cc4ccccc4o3)CC2)cc1	none (no result: SKN-1 inh, MsrA act, MT1-MMP act inh, pCIP destab)
CCOC(=O)/C(C#N)=C/c1cn(CCC(=O)O)nc1-c1ccc(OC)cc1	MsrA inhibitor 5.0 | MsrA conf inactive
O=C(Nc1nc2ccc(S(=O)(=O)N3CCOCC3)cc2s1)c1cccs1	MsrA inhibitor 5.6 | MsrA conf inactive
C#CCNC(=O)C[C@H]1C[C@@]2(C(=O)OC)C(=C[C@H](C(C)(C)C)O[C@@H]2C)N(Cc2ccc3c(c2)OCO3)C1=O	none (no result: SKN-1 inh, MsrA act, MT1-MMP act inh, pCIP destab)
CN(C)CCN(Cc1cc2cc3c(cc2[nH]c1=O)OCCO3)C(=S)NCC1CCCO1 (stereo not drawn)	MsrA inhibitor 5.2 | MsrA conf inactive
COc1cccc(CNC(C)C(=O)Nc2ccc3c(c2)OCCO3)c1 (stereo not drawn)	none
Cc1ccc(C(=O)C2=C(O)C(=O)N(CCCN(C)C)C23C(=O)N(C)c2ccccc23)o1 (stereo not drawn)	MsrA inhibitor 5.6 | MsrA conf 6.4
C#CCNC(=O)C[C@H]1C[C@@]2(C(=O)OC)C(=C[C@H](C(C)(C)C)O[C@@H]2C)N(CCC2=CCCCC2)C1=O	none (no result: SKN-1 inh, MsrA act, MT1-MMP act inh, pCIP destab)
N/C(=N\OC(=O)c1ccc(Br)cc1)c1ccncc1	none
O=C(/C=C/c1cccs1)Nc1nccs1	MsrA inhibitor 6.4 | MsrA conf 7.2
Clc1nc2ccccc2cc1-c1nnn(-c2ccccc2Br)n1	none (no result: pCIP destab)
COC(=O)c1ccc2c(=O)n(CCCCCC(=O)NC3CCCCC3)c(=O)[nH]c2c1	none (no result: SKN-1 inh, MsrA act, MT1-MMP act inh, pCIP destab)
O=C(O)c1ccc(N/N=C/c2cccc3nccnc23)cc1	MsrA inhibitor 5.3 | MsrA conf inactive
C#CCN1C(=O)[C@]2(OC[C@@H]3Cc4ccccc4[C@@H]3C=C2C)c2ccccc21	none (no result: SKN-1 inh, MsrA act, MT1-MMP act inh, pCIP destab)

Compound activity from PubChem.
